mIAP block – mouse IAP inhibition; purified mouse IAP, CDP-Star luminescence, 30 min; 330,000 compounds, 0.2% hits; inhibition, % at 10 µM;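 active = inhibition of at least 40% at 10 µM in the primary screen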
hIAP act – human IAP activation | 330,000 compounds, 0.16% hits | AID 2524 | purified human IAP, CDP-Star luminescence, 30 min; stronger effect = higher value; 1 = vehicle-only enzyme, 0 = enzyme-free background | P09923 | activation factor at 10 µM;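 active = activation factor of the enzyme at least 2-fold when tested at 20 µM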
Target sequence (P09923 whole entry, looked up): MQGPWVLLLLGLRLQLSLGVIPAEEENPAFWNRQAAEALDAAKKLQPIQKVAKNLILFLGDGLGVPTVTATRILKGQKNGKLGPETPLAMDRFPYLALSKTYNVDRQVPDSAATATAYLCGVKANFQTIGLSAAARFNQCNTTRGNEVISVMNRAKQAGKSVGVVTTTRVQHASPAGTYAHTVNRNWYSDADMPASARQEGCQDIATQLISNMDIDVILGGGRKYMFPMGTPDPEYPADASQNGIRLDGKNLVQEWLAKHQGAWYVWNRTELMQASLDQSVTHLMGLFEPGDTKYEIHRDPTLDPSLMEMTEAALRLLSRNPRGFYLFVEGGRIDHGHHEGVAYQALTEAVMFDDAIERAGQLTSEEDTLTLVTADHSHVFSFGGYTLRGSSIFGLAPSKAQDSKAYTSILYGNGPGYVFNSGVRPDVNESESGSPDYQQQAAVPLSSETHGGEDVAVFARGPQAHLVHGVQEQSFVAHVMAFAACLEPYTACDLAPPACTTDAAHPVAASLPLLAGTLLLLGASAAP
bIAP inhibitor – intestinal alkaline phosphatase (bovine) inhibition; purified bovine IAP, CDP-star luminescence, 30 min; inhibition, % at 20 µM; 190,000 tested, under 10 active; AID 1019;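 active = over 50% inhibition of intestinal alkaline phosphatase at 20 µM in the single-dose screen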
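System: purified bovine intestinal alkaline phosphatase (IAP) enzyme; Input: IAP diluted 1/65,000,000 in the well; Measured by: CDP-star luminescence signal; Compound dosing: 20 µM single dose; Incubation: 30 min reaction at room temperature.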
hIAP block – human IAP inhibition; 330,000 compounds, 0.12% hits; inhibition, % at 10 µM; purified IAP, CDP-Star luminescence, 30 min; AID 2544;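 active = inhibition reaching a set limit with compound at 10 µM in the primary screen, cut at about 35% in these data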
mIAP activ – increases mouse intestinal alkaline phosphatase activity. 330,000 compounds, 0.24% hits. activation factor at 10 µM. AID 2805. muIAP, CDP-Star luminescence, 30 min; stronger effect = higher value; 1 = vehicle-only enzyme signal, 0 = enzyme-free wells;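 active = activation factor of at least 2 at 20 µM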
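Assay system: mouse IAP enzyme; Reagent: CDP-Star chemiluminescent phosphatase substrate; Compound: DMSO-dissolved test compounds; Incubation: 30 min, room temperature; Technique: luminescence from enzymatic CDP-Star hydrolysis; Controls: DMSO-only wells and no-enzyme negative control.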
bIAP act – increases bovine intestinal alkaline phosphatase activity | purified bovine IAP, CDP-star luminescence, 30 min; stronger effect = higher value; fold of DMSO-control signal, blank-subtracted | activation factor at 20 µM | 200,000 compounds, 0.17% hits;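 active = activation factor of 2 or more at 20 µM, a signal rise over negative controls twice the positive control's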
hIAP act confirm – human IAP activation confirmation | shares compounds with hIAP act | purified IAP, CDP-Star luminescence, 30 min; stronger effect = lower value | activation (%Activity, negative = activation), % at 8.3 µM | 880 compounds, 10% hits;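 active = at least twofold enzyme activation in any of six single-dose repeats, which the averaged readout prints as negative percent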
Large screens that a line does not name were inactive (follow-up assays come after a bar, where shown). Sampled rows, rich in hits. Any-hit rate of the full collection: about 0.72%.

CC(C)COc1ccc(C(=O)Nc2ncn[nH]2)cc1	none (no result: bIAP inhibitor, bIAP act)
CCc1ccc2nc(Nc3nc(COC)cc(=O)[nH]3)nc(C)c2c1	hIAP act 2.1 | hIAP act confirm inactive
O=c1c2cc(O)c(O)cc2oc2cc(O)c(C3OC(CO)C(O)C(O)C3O)c(O)c12 (stereo unspecified)	hIAP block 82 (no result: bIAP inhibitor, bIAP act) | hIAP act confirm -148
Cc1ccc(-n2c(-c3cccnc3)n[nH]c2=S)c(C)c1	hIAP act 3 | hIAP act confirm inactive
COc1ccc(CCN2CC(C(=O)N3CCN(C(C)=O)CC3)CCC2=O)cc1 (stereo unspecified)	none (no result: bIAP inhibitor, bIAP act)
COc1cccc(-c2nc(CS(=O)(=O)CC(=O)Nc3cc(OC)ccc3OC)c(C)o2)c1	hIAP block 36 (no result: bIAP inhibitor, bIAP act) | hIAP act confirm inactive
CCCS(=O)(=O)Nc1ccc(N2CCCCC2)c(S(=O)(=O)Nc2ccccc2OC)c1	none (no result: bIAP inhibitor, bIAP act)
Cc1cc(NC(=O)CSc2nnc(-c3ccc([N+](=O)[O-])cc3)o2)no1	hIAP block 35 (no result: bIAP inhibitor, bIAP act) | hIAP act confirm inactive
CN(C)c1ccc(CN(Cc2ccco2)C(=O)c2ccco2)cc1	none (no result: bIAP inhibitor, bIAP act)
C/C(=N/NC(=O)c1cc(-c2ccc(Br)s2)[nH]n1)c1ccco1	hIAP act 2.1 | hIAP act confirm inactive
COc1cc(C2c3c(oc4ccc(Cl)cc4c3=O)C(=O)N2Cc2ccco2)cc(OC)c1OC (stereo unspecified)	bIAP act 2.6 (no result: mIAP block, hIAP act, hIAP block, mIAP activ)
Cc1nc(-c2ccc(S(=O)(=O)N3CCCN(CCc4ccccc4)CC3)s2)cs1	hIAP act 2.3 (no result: bIAP inhibitor, bIAP act) | hIAP act confirm inactive
O=C(CSc1nnc(Cc2ccccc2)n1-c1ccccc1)NNC(=O)Cc1ccccc1	hIAP act 2.1 | hIAP act confirm inactive
Cc1ccc(SCc2nc3ccccc3n2CC(=O)Nc2ccccc2)cc1	mIAP activ 2.4
CCOC(=O)c1c(NC(=O)COC(=O)c2ccc(C)s2)sc2c1CC(C)(C)NC2(C)C	none (no result: bIAP inhibitor, bIAP act)
N#CCN1C(=S)N=C(Nc2cccc(Cl)c2)C12CCCCC2	hIAP act 2.1 | hIAP act confirm -55
CCOC(=O)c1ccccc1NC(=O)CSc1nnnn1C	none
O=C(c1ccco1)N1CCN(C(=O)c2ccccc2OCc2ccc(Cl)cc2)CC1	none (no result: bIAP inhibitor, bIAP act)
COc1cc(/C=N/n2c(-c3n[nH]c4c3CCC4)n[nH]c2=S)cc(OC)c1O	none (no result: bIAP inhibitor, bIAP act)
COc1ccccc1NC(=O)NNC(=O)c1cc2ccccc2cc1O	hIAP act 2.01 (no result: bIAP inhibitor, bIAP act) | hIAP act confirm inactive
COc1cc(/C=N\NS(=O)(=O)c2ccccc2)cc(OC)c1OC	hIAP block 37 (no result: bIAP inhibitor, bIAP act) | hIAP act confirm inactive
COc1ccc(CN2CCC(n3nccc3NC(=O)C3CCCC3)CC2)cc1	none (no result: bIAP inhibitor, bIAP act)
O=C1c2ccc(-c3ccc4c(c3)C(=O)N(CCO)C4=O)cc2C(=O)N1CCO	none (no result: bIAP inhibitor, bIAP act)
COC(=O)c1ccc(OC(=O)/C=C/c2ccco2)cc1	none (no result: bIAP inhibitor, bIAP act)
O=C(N/N=C/c1ccco1)c1cc(-c2ccc(Cl)s2)[nH]n1	hIAP act 2 | hIAP act confirm inactive
COc1cccc(NC(=O)Nc2cc(C)ccc2OC)c1	none
Cc1c(C(C)NC(=O)Nc2ccc(F)cc2F)cnn1C (stereo unspecified)	hIAP act 2.1 | hIAP act confirm inactive
Cc1cc(C(=O)Nc2c(C)nn(Cc3ccc(F)cc3)c2C)on1	none
COc1ccc(NC(=O)N(C)C[C@H]2Oc3ccc(NC(=O)NC4CCCCC4)cc3C(=O)N([C@H](C)CO)C[C@@H]2C)cc1	mIAP activ 2.1 (no result: bIAP inhibitor, bIAP act)
Cc1ccc(NC(=O)c2sc3ccccc3c2Cl)nc1	hIAP act 2.1 | hIAP act confirm inactive
Cc1ccc(CN(C)c2ccc(S(=O)(=O)N3CCCC3)cn2)cc1	hIAP block 36 (no result: bIAP inhibitor, bIAP act) | hIAP act confirm inactive
O=C(CSc1ncn[nH]1)NCCc1ccccc1	hIAP act 2.6 | hIAP act confirm -113
COCC(=O)NC1CC2CCCC(C1)N2Cc1ccccc1 (stereo unspecified)	none
Cc1ncc([N+](=O)[O-])n1CC(=O)Nc1cccc(C(F)(F)F)c1	none (no result: bIAP inhibitor, bIAP act)
CCN(CC(=O)Nc1ccccc1SC)Cc1nc2ccccc2c(=O)[nH]1	none (no result: bIAP inhibitor, bIAP act)
O=C(N/N=C/c1ccco1)c1cc(-c2ccc(Br)s2)[nH]n1	none (no result: bIAP inhibitor, bIAP act)
CCOc1ccc(C2NC(=O)NC(C)=C2C(=O)OCc2ccccc2)cc1 (stereo unspecified)	none (no result: bIAP inhibitor, bIAP act)
CCOC(=O)c1c(-c2ccccc2)csc1NC(=O)COc1ccc2c(C)cc(=O)oc2c1	hIAP block 44 | hIAP act confirm inactive
O=C(Cn1nnc2ccccc2c1=O)NCCc1ccc(Cl)cc1Cl	hIAP block 36.7 | hIAP act confirm inactive
O=C(CCNC(=O)c1ccc(Br)cc1)Nc1ccc(S(=O)(=O)N2CCOCC2)cc1	none (no result: bIAP inhibitor, bIAP act)
COc1ccc(/C(O)=C/C(=O)C(=O)NNC(=O)c2ccccc2)cc1	hIAP act 2.2 (no result: bIAP inhibitor, bIAP act) | hIAP act confirm inactive
COc1cc2c(cc1OC)C1=C(C#N)CC/C(=N\S(=O)(=O)c3ccccc3)N1CC2	none
COc1ccccc1N1CCN(C(=O)c2ccc3[nH]c4c(c3c2)CC(C)CC4)CC1 (stereo unspecified)	none
Cc1ccc(C(=O)NC(C)c2nc3ccccc3n2CC(=O)Nc2c(C)cc(C)cc2C)cc1 (stereo unspecified)	hIAP act 4, mIAP activ 2.7 (no result: bIAP inhibitor, bIAP act) | hIAP act confirm inactive
COc1ccc(CCNC(=O)c2cc(-c3cc(Cl)ccc3O)n[nH]2)cc1OC	hIAP act 2.3 (no result: bIAP inhibitor, bIAP act) | hIAP act confirm inactive
NC(=O)c1nc(-c2ccco2)nc2c1[nH]c(=O)n2-c1ccc(Cl)c(Cl)c1	hIAP act 2.05 (no result: bIAP inhibitor, bIAP act) | hIAP act confirm inactive
Cc1ccc(NC(=S)NNC(=O)c2nnn(-c3ccccc3)c2C)cc1	hIAP act 2.18 | hIAP act confirm inactive
CCc1cc2ccc(C)cc2nc1SCC(=O)N1CCN(C(=O)c2ccco2)CC1	hIAP act 2.1 | hIAP act confirm inactive
O=C(Cn1cnc2ccccc2c1=O)NCc1cccs1	none
O=C(N/N=C/c1cccs1)c1[nH]ncc1Br	none (no result: bIAP inhibitor, bIAP act)
COCCNC(=O)c1ccc(N2CC3CC(C2)c2cccc(=O)n2C3)c(NC(=O)c2ccc(Br)o2)c1 (stereo unspecified)	none (no result: bIAP inhibitor, bIAP act)
O=S(=O)(c1ccccc1)N1CCCC1c1cccs1 (stereo unspecified)	hIAP block 53 (no result: bIAP inhibitor, bIAP act) | hIAP act confirm -172
Cc1ccc(OCCNS(=O)(=O)c2ccc(N3CCCC3=O)cc2)cc1	hIAP block 36 | hIAP act confirm inactive
O=C(NN=Cc1ccc(F)cc1)c1ccccc1NS(=O)(=O)c1cccs1	none (no result: bIAP inhibitor, bIAP act)
COc1ccc(C2CCCN2CC(O)COc2ccccc2C(C)C)cc1 (stereo unspecified)	none (no result: bIAP inhibitor, bIAP act)
O=c1oc(-c2cccs2)nc2sc3c(c12)CCC3	none
Cc1ccc(OCC(=O)N(Cc2ccccc2)c2c(N)n(Cc3ccccc3)c(=O)[nH]c2=O)c(C)c1	none (no result: bIAP inhibitor, bIAP act)
CCn1c2ccccc2c2cc(NC(=O)c3coc(=O)c(Br)c3)ccc21	hIAP block 42 (no result: bIAP inhibitor, bIAP act) | hIAP act confirm inactive
CCc1c(C(=O)NNC(=S)NCCc2ccccc2)csc1C	hIAP act 2.1 | hIAP act confirm inactive
C[C@@H]1O[C@@H](O[C@H]2[C@H](O)[C@@H](O)[C@H](Oc3c(-c4ccc(O)cc4)oc4cc(O)cc(O)c4c3=O)O[C@@H]2CO)[C@H](O)[C@H](O)[C@H]1O	none (no result: bIAP inhibitor, bIAP act)
N#CC(C#N)=NNc1ccc([N+](=O)[O-])cc1	hIAP block 35 (no result: bIAP inhibitor, bIAP act) | hIAP act confirm inactive
Oc1cccc(C=Nc2cccc3ccccc23)c1O	none (no result: bIAP inhibitor, bIAP act)

High-throughput results (PubChem BioAssay)
